Measurements taken from ChEMBL document CHEMBL2010709, “Pinophilins A and B, inhibitors of mammalian A-, B-, and Y-family DNA polymerases and human cancer cell proliferation” (J Nat Prod, 2012).

Tests used:
[1] = Growth inhibition of HUVEC cells after 72 hrs by WST-1 assay; assay type: cell-based; conditions: human
Summary of the method: (§1)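 Normal cells (HDF, HUVEC) were grown in Eagle's MEM with 4.5 g/L glucose, 10% FCS, 5 mM L-glutamine and penicillin/streptomycin, 37 °C, 5% CO2. Cells were seeded at 1 × 10^4 per well, cultured 12 h, then exposed to compound (0.5% DMSO final) for 72 h. Viability was read by WST-1 at 450/630 nm. GI50 given as mean ± SE of five experiments.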

HeLa = test: Growth inhibition of human HeLa cells after 24 hrs by WST-1 assay; assay type: functional
Summary of the method: (§2)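 Cancer cells were grown in McCoy's 5A with 10% FBS and penicillin/streptomycin, 37 °C, 5% CO2. Cells were seeded at 1 × 10^4 per well, cultured 12 h, then given compound (10 mM DMSO stock diluted in medium, 0.5% DMSO) for 24 h. WST-1 was added for 4 h and absorbance read at 450/630 nm. GI50 given as mean ± SE, five independent experiments.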

BALL-1 = test: Growth inhibition of human BALL-1 cells after 24 hrs by WST-1 assay; assay type: functional; conditions: BALL-1, 24 h; summary of the method: as §2
[2] = Growth inhibition of HDF cells after 72 hrs by WST-1 assay; assay type: cell-based; conditions: human; summary of the method: as §1
A549 = test: Growth inhibition of human A549 cells after 24 hrs by WST-1 assay; assay type: functional; conditions: A549, 24 h; summary of the method: as §2
NUGC-3 = test: Growth inhibition of human NUGC3 cells after 24 hrs by WST-1 assay; assay type: functional; conditions: NUGC-3, 24 h; summary of the method: as §2
HCT-116 = test: Growth inhibition of against human HCT116 cells after 24 hrs by WST-1 assay; assay type: functional; conditions: HCT-116, 24 h; summary of the method: as §2

Nc1ccn([C@@H]2O[C@H](CO)[C@@H](O)[C@@H]2O)c(=O)n1 [CYTARABINE]
GI50 at 72 h [1]: 230 nM | GI50 (HeLa): 180 nM | GI50 (BALL-1): 80 nM | GI50 at 72 h [2]: 250 nM | GI50 (A549): 200 nM | GI50 (NUGC-3): 250 nM | GI50 (HCT-116): 120 nM
